From ChEMBL document CHEMBL3804820, “2-hydroxyisoquinoline-1,3(2H,4H)-diones (HIDs) as human immunodeficiency virus type 1 integrase inhibitors: Influence of the alkylcarboxamide substitution of position 4” (Eur J Med Chem, 2016)
Active and inactive are the calls of the source. The rule behind the calls is not given here.

Columns and labels:
MDCK-II [1] = experiment: Inhibition of human P-gp expressed in MDCK2-MDR1 cells assessed as reduction in calcien-AM efflux at 100 uM incubated for 20 mins by fluorimetry relative to control; format: cell-based
Outline: (§1)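 P-gp efflux inhibition in MDR1-MDCKII cells with calcein AM substrate, tested up to 100.0 µM. Read as percentage inhibition of control.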

[2] = Cytotoxicity against human HepG2 cells assessed as reduction in nuclear size at 1 uM after 72 hrs by fluorescent image analysis relative to untreated control; format: cell-based; conditions: read-out: INH
Outline: (§2)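 Contract in vitro cytotoxicity panel covering cell number, intracellular free calcium, nuclear size, membrane permeability and mitochondrial membrane potential. Compounds tested at 1.0, 30.0 and 100.0 µM; values are percentage change versus untreated control, and IC50 where derived.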

[3] = Cytotoxicity against human HepG2 cells assessed as reduction in nuclear size at 100 uM after 72 hrs by fluorescent image analysis relative to untreated control; format: cell-based; conditions: read-out: INH; outline: as §2
CYP1A2 = molecular target: T1, CYP1A2 (Homo sapiens, UniProt P05177); experiment: Inhibition of human recombinant CYP1A2 using CEC as substrate at 10 uM incubated for 30 mins by fluorimetry relative to control; format: ADME; conditions: recombinant CYP1A2, probe CEC
T1 sequence (P05177 whole entry): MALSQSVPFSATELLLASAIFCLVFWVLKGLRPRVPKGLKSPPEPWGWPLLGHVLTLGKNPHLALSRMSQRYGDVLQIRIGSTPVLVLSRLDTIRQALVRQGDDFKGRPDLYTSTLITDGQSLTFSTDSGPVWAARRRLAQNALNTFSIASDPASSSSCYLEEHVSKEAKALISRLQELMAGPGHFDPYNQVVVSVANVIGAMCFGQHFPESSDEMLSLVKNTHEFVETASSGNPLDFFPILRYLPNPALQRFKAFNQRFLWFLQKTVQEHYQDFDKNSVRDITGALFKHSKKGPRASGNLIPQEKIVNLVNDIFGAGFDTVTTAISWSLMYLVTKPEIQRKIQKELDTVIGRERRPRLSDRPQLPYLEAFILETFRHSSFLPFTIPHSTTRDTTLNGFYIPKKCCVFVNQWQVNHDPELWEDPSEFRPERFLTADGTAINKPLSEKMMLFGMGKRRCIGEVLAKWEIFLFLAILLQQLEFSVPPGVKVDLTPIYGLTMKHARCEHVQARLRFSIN
Outline: (§3)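 Recombinant CYP isoforms, each with its fluorogenic substrate: CYP1A2 and CYP2C19 with CEC, CYP2C9 and CYP2D6 with MFC, CYP3A4 with BFC. Read as percentage inhibition of control, standard contract assays.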

CYP2D6 = CYP2D6 (Homo sapiens, UniProt P10635); experiment: Inhibition of human recombinant CYP2D6 using MFC as substrate at 10 uM incubated for 40 mins by fluorimetry relative to control; format: ADME; conditions: recombinant CYP2D6, probe MFC; outline: as §3
CYP3A4 = CYP3A4 (Homo sapiens, UniProt P08684); experiment: Inhibition of human recombinant CYP3A4 using BFC as substrate at 10 uM incubated for 30 mins by fluorimetry relative to control; format: ADME; conditions: recombinant CYP3A4, probe BFC; outline: as §3
hERG (KCNH2) [4] = molecular target: T2, hERG (KCNH2) (Homo sapiens, UniProt Q12809); experiment: in vitro; conditions: CHO-K1 cells expressing human ERG
HepG2 [5] = experiment: Cytotoxicity against human HepG2 cells assessed as increase in membrane permeability at 30 uM after 72 hrs by fluorescent image analysis relative to untreated control; format: cell-based; conditions: hepg2, 72 h
[6] = Cytotoxicity against human HepG2 cells assessed as reduction in mitochondrial membrane potential at 100 uM after 72 hrs by fluorescent image analysis relative to untreated control; format: cell-based; conditions: read-out: INH; outline: as §2
hERG (KCNH2) [7] = molecular target: T2, hERG (KCNH2); experiment: in vitro; conditions: CHO-K1 cells expressing human ERG; remark: listed apart in the source
CYP2C19 = CYP2C19 (Homo sapiens, UniProt P33261); experiment: Inhibition of human recombinant CYP2C19 using CEC as substrate at 10 uM incubated for 50 mins by fluorimetry relative to control; format: ADME; conditions: recombinant CYP2C19, probe CEC; outline: as §3
[8] = tested on: Human immunodeficiency virus 1; experiment: Selectivity ratio of EC50 for raltegravir resistant HIV1 harboring integrase G140S/Q148H double mutant infected in human MT4 cells to EC50 for wild type HIV1 infected in human MT4 cells; format: functional
Outline: (§4)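 MT-4 cells were infected with 100–300 CCID₅₀ of virus stock (titrated in MT-4 cells) in the presence of 5-fold serial drug dilutions. EC₅₀ is the concentration giving 50% protection against virus-induced cytopathic effect, read by MTT reduction (MT-4/MTT assay). The value is the fold-change in EC₅₀ for each mutant strain relative to the wild-type HIV-1 strain.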

[9] = Cytotoxicity against human HepG2 cells assessed as reduction in cell number at 100 uM after 72 hrs by fluorescent image analysis relative to untreated control; format: cell-based; conditions: read-out: INH; outline: as §2
HepG2 [10] = experiment: Cytotoxicity against human HepG2 cells assessed as increase in intracellular free calcium level at 100 uM after 72 hrs by fluorescent image analysis relative to untreated control; format: cell-based; conditions: hepg2, 72 h; outline: as §2
HepG2 [11] = experiment: Cytotoxicity against human HepG2 cells assessed as increase in membrane permeability at 100 uM after 72 hrs by fluorescent image analysis relative to untreated control; format: cell-based; conditions: hepg2, 72 h
[12] = tested on: Human immunodeficiency virus 1; experiment: Selectivity ratio of EC50 for raltegravir resistant HIV1 harboring integrase Q148H mutant infected in human MT4 cells to EC50 for wild type HIV1 infected in human MT4 cells; format: functional; outline: as §4
[13] = Cytotoxicity against human HepG2 cells assessed as reduction in mitochondrial membrane potential at 30 uM after 72 hrs by fluorescent image analysis relative to untreated control; format: cell-based; conditions: read-out: INH; outline: as §2
[14] = Cytotoxicity against human HepG2 cells assessed as reduction in cell number at 1 uM after 72 hrs by fluorescent image analysis relative to untreated control; format: cell-based; conditions: read-out: INH; outline: as §2
MDCK-II [15] = experiment: Inhibition of human P-gp expressed in MDCK2-MDR1 cells assessed as reduction in calcien-AM efflux at 1 uM incubated for 20 mins by fluorimetry relative to control; format: cell-based; outline: as §1
[16] = tested on: Human immunodeficiency virus 1; experiment: Selectivity ratio of EC50 for raltegravir resistant HIV1 harboring integrase N155H mutant infected in human MT4 cells to EC50 for wild type HIV1 infected in human MT4 cells; format: functional; outline: as §4
HepG2 [17] = experiment: Cytotoxicity against human HepG2 cells assessed as increase in intracellular free calcium level at 1 uM after 72 hrs by fluorescent image analysis relative to untreated control; format: cell-based; conditions: hepg2, 72 h; outline: as §2
HepG2 [18] = experiment: Cytotoxicity against human HepG2 cells assessed as increase in membrane permeability at 1 uM after 72 hrs by fluorescent image analysis relative to untreated control; format: cell-based; conditions: hepg2, 72 h
CYP2C9 = CYP2C9 (Homo sapiens, UniProt P11712); experiment: Inhibition of human recombinant CYP2C9 using MFC as substrate at 10 uM incubated for 40 mins by fluorimetry relative to control; format: ADME; conditions: recombinant CYP2C9, probe MFC; outline: as §3
[19] = Cytotoxicity against human HepG2 cells assessed as reduction in cell number at 30 uM after 72 hrs by fluorescent image analysis relative to untreated control; format: cell-based; conditions: read-out: INH; outline: as §2
hERG (KCNH2) [20] = molecular target: T2, hERG (KCNH2); experiment: in vitro; conditions: CHO-K1 cells expressing human ERG; remark: listed apart in the source
[21] = Cytotoxicity against human HepG2 cells assessed as reduction in mitochondrial membrane potential at 1 uM after 72 hrs by fluorescent image analysis relative to untreated control; format: cell-based; conditions: read-out: INH; outline: as §2
[22] = Cytotoxicity against human HepG2 cells assessed as reduction in nuclear size at 30 uM after 72 hrs by fluorescent image analysis relative to untreated control; format: cell-based; conditions: read-out: INH; outline: as §2
[23] = tested on: Human immunodeficiency virus 1; experiment: Antiviral activity against HIV1 3B infected in human MT4 cells at 50 to 100 times antiviral EC50 added 1 to 25 hrs post infection assessed as time required for loss of inhibition of viral replication measured at 30 hrs post infection by p24 ELISA method; format: functional
MDCK-II [24] = experiment: Inhibition of human P-gp expressed in MDCK2-MDR1 cells assessed as reduction in calcien-AM efflux at 30 uM incubated for 20 mins by fluorimetry relative to control; format: cell-based; outline: as §1
HepG2 [25] = experiment: Cytotoxicity against human HepG2 cells assessed as increase in intracellular free calcium level at 30 uM after 72 hrs by fluorescent image analysis relative to untreated control; format: cell-based; conditions: hepg2, 72 h; outline: as §2

T2 sequence (Q12809 whole entry): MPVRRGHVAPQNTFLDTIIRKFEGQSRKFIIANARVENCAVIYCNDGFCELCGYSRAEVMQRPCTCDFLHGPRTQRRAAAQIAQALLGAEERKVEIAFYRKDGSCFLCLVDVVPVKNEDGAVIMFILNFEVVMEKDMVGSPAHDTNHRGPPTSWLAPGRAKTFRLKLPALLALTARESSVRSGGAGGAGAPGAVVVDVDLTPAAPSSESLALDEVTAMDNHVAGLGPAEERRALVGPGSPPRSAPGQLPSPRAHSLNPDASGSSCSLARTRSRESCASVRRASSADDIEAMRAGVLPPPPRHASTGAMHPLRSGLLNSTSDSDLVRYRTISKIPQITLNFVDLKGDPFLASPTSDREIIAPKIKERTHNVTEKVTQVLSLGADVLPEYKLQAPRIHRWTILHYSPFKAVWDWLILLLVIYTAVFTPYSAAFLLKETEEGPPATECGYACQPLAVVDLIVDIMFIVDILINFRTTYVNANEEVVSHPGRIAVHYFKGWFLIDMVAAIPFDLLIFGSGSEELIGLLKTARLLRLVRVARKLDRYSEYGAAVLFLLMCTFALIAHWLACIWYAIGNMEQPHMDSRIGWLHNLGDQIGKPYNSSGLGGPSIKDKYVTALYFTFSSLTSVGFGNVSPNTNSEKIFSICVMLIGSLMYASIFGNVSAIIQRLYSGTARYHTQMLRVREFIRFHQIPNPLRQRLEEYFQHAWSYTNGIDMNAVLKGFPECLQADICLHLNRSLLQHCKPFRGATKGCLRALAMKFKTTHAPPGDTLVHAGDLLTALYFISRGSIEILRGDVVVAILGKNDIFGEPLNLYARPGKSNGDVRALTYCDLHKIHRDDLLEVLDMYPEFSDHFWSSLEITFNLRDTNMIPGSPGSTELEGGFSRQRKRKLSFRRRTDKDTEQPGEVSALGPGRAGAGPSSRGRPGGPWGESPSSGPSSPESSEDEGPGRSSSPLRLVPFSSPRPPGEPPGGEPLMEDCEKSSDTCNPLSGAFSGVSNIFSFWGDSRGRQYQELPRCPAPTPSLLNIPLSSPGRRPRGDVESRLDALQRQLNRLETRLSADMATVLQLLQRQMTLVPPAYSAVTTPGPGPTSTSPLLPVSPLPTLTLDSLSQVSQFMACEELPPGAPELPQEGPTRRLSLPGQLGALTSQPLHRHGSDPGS
Chain of CYP2C19 (P33261 whole entry): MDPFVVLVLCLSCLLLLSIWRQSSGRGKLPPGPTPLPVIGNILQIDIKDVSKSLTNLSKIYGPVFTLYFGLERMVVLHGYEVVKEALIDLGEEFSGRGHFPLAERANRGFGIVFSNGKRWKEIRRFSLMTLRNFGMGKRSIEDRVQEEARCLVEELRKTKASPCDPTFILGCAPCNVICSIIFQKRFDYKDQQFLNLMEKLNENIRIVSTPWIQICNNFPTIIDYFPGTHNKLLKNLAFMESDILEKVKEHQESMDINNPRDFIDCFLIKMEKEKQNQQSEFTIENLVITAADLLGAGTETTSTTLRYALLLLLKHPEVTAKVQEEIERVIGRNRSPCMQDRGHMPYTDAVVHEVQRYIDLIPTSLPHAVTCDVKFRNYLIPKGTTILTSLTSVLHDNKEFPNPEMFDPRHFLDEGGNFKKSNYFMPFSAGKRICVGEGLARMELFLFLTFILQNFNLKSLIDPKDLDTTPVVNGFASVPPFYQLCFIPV
Chain of CYP3A4 (P08684 whole entry): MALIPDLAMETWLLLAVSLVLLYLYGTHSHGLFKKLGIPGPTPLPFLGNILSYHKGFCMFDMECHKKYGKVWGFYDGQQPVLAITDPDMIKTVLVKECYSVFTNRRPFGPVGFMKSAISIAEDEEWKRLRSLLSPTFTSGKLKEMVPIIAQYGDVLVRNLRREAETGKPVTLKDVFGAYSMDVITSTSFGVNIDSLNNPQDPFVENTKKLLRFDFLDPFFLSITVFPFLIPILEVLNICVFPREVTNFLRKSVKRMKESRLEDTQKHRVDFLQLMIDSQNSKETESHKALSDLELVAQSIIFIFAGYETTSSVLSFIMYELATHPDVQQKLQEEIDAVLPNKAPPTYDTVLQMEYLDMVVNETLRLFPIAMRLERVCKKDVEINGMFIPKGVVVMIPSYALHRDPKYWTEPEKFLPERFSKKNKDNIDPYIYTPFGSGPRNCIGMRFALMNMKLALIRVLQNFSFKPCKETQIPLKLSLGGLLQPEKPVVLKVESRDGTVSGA
Chain of CYP2D6 (P10635 whole entry): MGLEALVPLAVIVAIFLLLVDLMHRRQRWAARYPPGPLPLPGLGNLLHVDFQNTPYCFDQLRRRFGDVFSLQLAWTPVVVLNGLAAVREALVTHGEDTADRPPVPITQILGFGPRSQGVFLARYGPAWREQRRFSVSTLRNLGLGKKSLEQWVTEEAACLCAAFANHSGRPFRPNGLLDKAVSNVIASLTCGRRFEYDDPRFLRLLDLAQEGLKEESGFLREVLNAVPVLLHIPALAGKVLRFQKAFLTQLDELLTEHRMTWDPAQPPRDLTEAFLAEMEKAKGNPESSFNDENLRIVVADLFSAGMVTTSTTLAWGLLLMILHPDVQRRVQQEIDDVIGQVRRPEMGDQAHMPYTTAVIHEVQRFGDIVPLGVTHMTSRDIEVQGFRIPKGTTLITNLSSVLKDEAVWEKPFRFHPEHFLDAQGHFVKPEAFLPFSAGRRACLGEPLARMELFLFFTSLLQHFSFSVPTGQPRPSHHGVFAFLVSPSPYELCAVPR
Chain of CYP2C9 (P11712 whole entry): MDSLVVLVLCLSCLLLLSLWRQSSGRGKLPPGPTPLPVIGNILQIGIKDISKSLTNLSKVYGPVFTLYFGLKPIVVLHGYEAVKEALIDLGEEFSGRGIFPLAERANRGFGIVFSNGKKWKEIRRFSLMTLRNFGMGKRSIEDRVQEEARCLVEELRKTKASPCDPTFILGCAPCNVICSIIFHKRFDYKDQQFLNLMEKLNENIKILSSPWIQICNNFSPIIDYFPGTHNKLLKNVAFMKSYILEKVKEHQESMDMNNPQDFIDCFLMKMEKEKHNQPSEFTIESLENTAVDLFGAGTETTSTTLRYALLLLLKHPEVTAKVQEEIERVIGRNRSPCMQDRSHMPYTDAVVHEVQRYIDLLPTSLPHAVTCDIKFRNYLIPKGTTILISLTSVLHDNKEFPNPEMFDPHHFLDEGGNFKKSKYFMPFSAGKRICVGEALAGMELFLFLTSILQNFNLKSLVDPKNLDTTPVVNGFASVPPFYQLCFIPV

O=C(NCc1ccc(F)cc1)C1C(=O)N(O)C(=O)c2ccccc21 (stereo not given)
inhibition (MDCK-II [1]): -3.7% | cytotoxicity at 72 h, 1 µM [2]: -1% | cytotoxicity at 72 h, 100 µM [3]: 18.7% | inhibition at 0.5 h, 10 µM (CYP1A2): 5.2% | inhibition at 40 min, 10 µM (CYP2D6): 6.6% | inhibition at 0.5 h, 10 µM (CYP3A4): 35.9% | inhibition at 5 min, 10 µM (hERG (KCNH2) [4]): 13.3% | Activity (HepG2 [5]): 20.3% | cytotoxicity at 72 h, 100 µM [6]: 6.3% | inhibition at 5 min, 1 µM (hERG (KCNH2) [7]): 10.6% | inhibition at 50 min, 10 µM (CYP2C19): 18% | Ratio EC50 [8]: 1 | cytotoxicity at 72 h, 100 µM [9]: 16% | Activity (HepG2 [10]): 29.9% | Activity (HepG2 [11]): 41.2% | Ratio EC50 [12]: 1 | cytotoxicity at 72 h, 30 µM [13]: -21.2% | cytotoxicity at 72 h, 1 µM [14]: -22.8% | inhibition (MDCK-II [15]): -5.4% | Ratio EC50 [16]: 1 | Activity (HepG2 [17]): -1.7% | Activity (HepG2 [18]): -0.5% | inhibition at 40 min, 10 µM (CYP2C9): 6.4% | cytotoxicity at 72 h, 30 µM [19]: 25.7% | inhibition at 5 min, 0.1 µM (hERG (KCNH2) [20]): 3.4% | cytotoxicity at 72 h, 1 µM [21]: 11.8% | cytotoxicity at 72 h, 30 µM [22]: 13.1% | Activity [23]: Active | inhibition (MDCK-II [24]): -4% | Activity (HepG2 [25]): 9.6%
